Experimental data published in ChEMBL document CHEMBL2311525, “Design, synthesis, and pharmacological properties of new heteroarylpyridine/heteroarylpyrimidine derivatives as CB(2) cannabinoid receptor partial agonists” (J Med Chem, 2013).

Key:
Cannabinoid receptor 2 [1] = target: T1, Cannabinoid receptor 2 (Homo sapiens, UniProt P34972); test: Agonist activity at human CB2 receptor expressed in CHO cells assessed as forskolin-stimulated [3H]cyclic-AMP accumulation by scintillation counting analysis relative to WIN 55,212-2; type: functional, cell-based
T1 sequence (P34972 whole entry): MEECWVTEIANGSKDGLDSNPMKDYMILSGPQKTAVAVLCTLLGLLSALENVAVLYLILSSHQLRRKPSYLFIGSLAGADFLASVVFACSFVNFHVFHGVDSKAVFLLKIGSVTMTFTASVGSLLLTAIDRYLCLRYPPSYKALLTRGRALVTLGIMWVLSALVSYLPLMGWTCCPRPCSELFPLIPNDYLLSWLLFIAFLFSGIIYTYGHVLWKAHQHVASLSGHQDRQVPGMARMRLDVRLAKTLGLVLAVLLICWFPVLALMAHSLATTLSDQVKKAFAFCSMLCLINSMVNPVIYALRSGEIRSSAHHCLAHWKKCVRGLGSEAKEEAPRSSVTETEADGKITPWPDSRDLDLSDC
Method in brief: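 CHO cells stably expressing human CB2, 1 × 10^6 cells/assay, in buffered saline (10 mM MgCl2, 5 mM glucose, 5 mM HEPES, pH 7.4, 37 °C) with 0.5 mM Ro 20-1724. Preincubated 10 min at 37 °C, then tested with 1 μM forskolin. Stopped with cold 6% TCA and ether-extracted. cAMP read by [3H]cAMP competition binding to beef adrenal binding protein with charcoal separation.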

Cannabinoid receptor 2 [2] = target: T2, Cannabinoid receptor 2 (Rattus norvegicus, UniProt Q9QZN9); test: Displacement of [3H]CP-55,940 from Sprague-Dawley rat spleen CB2 receptor by scintillation counting analysis
T2 sequence (Q9QZN9 whole entry): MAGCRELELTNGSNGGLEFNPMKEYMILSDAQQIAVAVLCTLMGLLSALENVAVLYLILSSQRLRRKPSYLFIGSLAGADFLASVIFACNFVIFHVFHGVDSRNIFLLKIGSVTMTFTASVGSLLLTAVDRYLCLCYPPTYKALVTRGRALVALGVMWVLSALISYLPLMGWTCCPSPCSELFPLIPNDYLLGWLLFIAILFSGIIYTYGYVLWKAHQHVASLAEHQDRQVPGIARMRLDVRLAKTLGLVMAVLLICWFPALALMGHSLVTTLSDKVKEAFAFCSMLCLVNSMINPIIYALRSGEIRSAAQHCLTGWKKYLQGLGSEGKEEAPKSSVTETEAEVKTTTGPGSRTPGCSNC
Method in brief: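 Male Sprague-Dawley rat spleen membranes, prepared by spinning at 2000g and then 40000g, in 50 mM Tris-HCl with 1 mM EDTA, 3 mM MgCl2 and 0.5% fatty-acid-free BSA, pH 7.4. Filtered on GF/C.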

Cannabinoid receptor 1 [3] = target: T3, Cannabinoid receptor 1 (Homo sapiens, UniProt P21554); test: Displacement of [3H]CP-55,940 from human recombinant CB1 receptor expressed in CHO cell membranes after 90 mins by scintillation counting analysis
T3 sequence (P21554 whole entry): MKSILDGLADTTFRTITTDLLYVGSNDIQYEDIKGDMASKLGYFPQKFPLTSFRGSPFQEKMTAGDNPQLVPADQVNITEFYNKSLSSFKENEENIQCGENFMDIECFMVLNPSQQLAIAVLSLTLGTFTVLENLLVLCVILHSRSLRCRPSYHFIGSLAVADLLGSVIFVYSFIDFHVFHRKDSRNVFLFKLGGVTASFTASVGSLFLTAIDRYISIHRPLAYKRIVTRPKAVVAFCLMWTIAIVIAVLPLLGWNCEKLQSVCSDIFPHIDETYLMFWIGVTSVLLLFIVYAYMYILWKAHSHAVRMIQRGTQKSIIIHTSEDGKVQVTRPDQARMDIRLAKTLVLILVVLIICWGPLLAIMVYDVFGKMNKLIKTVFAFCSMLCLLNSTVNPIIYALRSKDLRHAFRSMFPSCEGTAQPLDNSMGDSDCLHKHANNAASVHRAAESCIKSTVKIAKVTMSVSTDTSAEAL

Cannabinoid receptor 2 [4] = target: T1, Cannabinoid receptor 2; test: Agonist activity at human CB2 receptor expressed in CHO cells assessed as forskolin-stimulated [3H]cyclic-AMP accumulation by scintillation counting analysis; type: functional, cell-based
Cannabinoid receptor 2 [5] = target: T1, Cannabinoid receptor 2; test: Displacement of [3H]CP-55,940 from human recombinant CB2 receptor expressed in CHO cell membranes after 60 mins by scintillation counting analysis
Homo sapiens = organism: Homo sapiens; test: Selectivity index, ratio of Ki for human recombinant CB1 receptor to Ki for human recombinant CB2 receptor
Cannabinoid receptor 1 [6] = target: Cannabinoid receptor 1 (Rattus norvegicus, UniProt P20272); test: Displacement of [3H]CP-55,940 from Sprague-Dawley rat brain CB1 receptor by scintillation counting analysis
Cannabinoid receptor 1 (Rattus norvegicus, UniProt P20272), sequence (P20272 whole entry): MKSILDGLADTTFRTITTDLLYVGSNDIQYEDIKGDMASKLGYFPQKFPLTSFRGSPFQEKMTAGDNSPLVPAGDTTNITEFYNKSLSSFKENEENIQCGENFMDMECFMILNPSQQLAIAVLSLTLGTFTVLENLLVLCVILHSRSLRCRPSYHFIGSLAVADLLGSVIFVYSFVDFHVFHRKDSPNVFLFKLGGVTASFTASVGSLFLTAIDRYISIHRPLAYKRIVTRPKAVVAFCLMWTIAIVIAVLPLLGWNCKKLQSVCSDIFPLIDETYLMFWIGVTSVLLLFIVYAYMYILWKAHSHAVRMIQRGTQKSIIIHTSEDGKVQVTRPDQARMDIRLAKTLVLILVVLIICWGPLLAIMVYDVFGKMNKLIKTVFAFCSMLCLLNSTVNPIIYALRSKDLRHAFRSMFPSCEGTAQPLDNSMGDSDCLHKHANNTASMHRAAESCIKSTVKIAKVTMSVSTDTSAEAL
Method in brief: (§1)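 Male Sprague-Dawley rat brain membranes, prepared by spinning at 2000g and then 40000g, in 50 mM Tris-HCl with 1 mM EDTA, 3 mM MgCl2 and 0.5% fatty-acid-free BSA, pH 7.4. Incubated with 1.0 nM [3H]CP-55,940, 40 μg protein/100 μL and test compound at 1 nM–10 μM. Filtered on GF/C. Ki by Cheng–Prusoff, n = 4.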

[7] = target: Cannabinoid receptor 1 (Rattus norvegicus) (UniProt P20272); test: Displacement of [3H]CP-55,940 from Sprague-Dawley rat brain CB1 receptor at 1 to 10000 nM by scintillation counting analysis; method in brief: as §1
Cannabinoid receptor 1 (Rattus norvegicus), sequence (P20272 whole entry): as above

Cannabinoid receptor 1 [8] = target: T3, Cannabinoid receptor 1; test: Displacement of [3H]CP-55,940 from human recombinant CB1 receptor expressed in CHO cell membranes at 1 to 10000 nM after 90 mins by scintillation counting analysis
Method in brief: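 Membranes from CHO cells expressing hCB1, spun at 100000g, in 50 mM Tris-HCl with 0.5% BSA, 5 mM MgCl2 and 2.5 mM EDTA, pH 7.4. Incubated with 0.5 nM [3H]CP-55,940 and compound at 1 nM–10 μM for 90 min at 30 °C. Filtered on GF/C and counted. Ki by Cheng–Prusoff, n = 4.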

SMILES	Emax (Cannabinoid receptor 2 [1]) [%]	Ki (Cannabinoid receptor 2 [2]) [nM]	Ki (Cannabinoid receptor 1 [3]) [nM]	EC50 (Cannabinoid receptor 2 [4]) [nM]	Ki (Cannabinoid receptor 2 [5]) [nM]	Ratio Ki (Homo sapiens)	Ki (Cannabinoid receptor 1 [6]) [nM]	inhibition [7] [%]	inhibition (Cannabinoid receptor 1 [8]) [%]
CCCCCn1cc(C(=O)NC2CCCCCC2)c(=O)c2c(C)csc21	-95	8.23	52	65	6.95	7.5	67		
CCCCCn1cc(C(=O)NC23CC4CC(CC(C4)C2)C3)c(=O)c2c(C)nn(C)c21	68	11.4	800	49	9.51	84	832		
CCCCCn1cc(C(=O)NC23CC4CC(CC(C4)C2)C3)c(=O)c2c(CC)nn(C)c21	51	97	440	162	37	12	2670		
CCCCCn1cc(C(=O)NC(C)CCC(C)C)c(=O)c2c(C)nn(C)c21 (stereo not given)	46	262	1800	827	212	8.5	2260		
CCCCCn1cc(C(=O)NC2CCCCC2)c(=O)c2c(C)nn(C)c21	52	100	500	323	85	5.9	1420		
CCCCCn1cc(C(=O)N[C@H]2CC[C@H](C)CC2)c(=O)c2c(C)nn(C)c21	14	13.3	4570	58	11.4	401	4800		
CCCCCn1cc(C(=O)NC2CCCCCC2)c(=O)c2c(C)noc21	99	50	145	35	18.5	7.8	184		
CCCCCn1cc(C(=O)NC2CCCCC2)c(=O)c2c(-c3ccc(Cl)cc3)nn(C)c21		5020	> 10000		3620	> 2.8	> 10000	15	22
CCCCCn1cc(C(=O)NC23CC4CC(C)(CC(C)(C4)C2)C3)c(=O)c2c(C)nn(C)c21	71	16.7	1050	45	9.83	107	3260		
CCCCCn1cc(C(=O)NC2CCCCCC2)c(=O)c2c(-c3ccc(Cl)cc3)nn(C)c21		4050	> 10000		2830	> 3.5	> 10000	12	17
CCCCCn1cc(C(=O)NC2CCCCC2)c(=O)c2c(CC)nn(C)c21	32	516	957	2350	469	2	1120		
CCCCCn1cc(C(=O)N[C@H]2CC[C@@H](C)CC2)c(=O)c2c(C)nn(C)c21	16	11.8	723	52	10.6	68	750		
CCCCCn1cc(C(=O)NC23CC4CC(CC(C4)C2)C3)c(=O)c2cnn(C)c21	67	13.3	4750	41	11.6	432	5340		
CCCCCn1cc(C(=O)NC2CCCCC2)c(=O)c2cnn(C)c21	48	250	5150	872	237	22	5650		
CCCCCn1cc(C(=O)NC23CC4CC(CC(C4)C2)C3)c(=O)n2nc(-c3ccccc3)nc12		4.83	523		3.58	146	560		
CCCCCn1cc(C(=O)NC2CCCCCC2)c(=O)c2cnn(C)c21	56	130	4550	404	103	44	5200		

SMILES	Emax (Cannabinoid receptor 2 [1]) [%]	Ki (Cannabinoid receptor 2 [2]) [nM]	Ki (Cannabinoid receptor 1 [3]) [nM]	EC50 (Cannabinoid receptor 2 [4]) [nM]	Ki (Cannabinoid receptor 2 [5]) [nM]	Ratio Ki (Homo sapiens)	Ki (Cannabinoid receptor 1 [6]) [nM]	inhibition [7] [%]	inhibition (Cannabinoid receptor 1 [8]) [%]
CCCCCn1cc(C(=O)NC2CCCCC2)c(=O)c2c(C)csc21	-64	14.8	86	107	12.3	7.2	98		
CCCCCn1cc(C(=O)NC23CC4CC(CC(C4)C2)C3)c(=O)c2c(C)c(C)sc21	-178	4.26	43	34	3.27	15.9	52		
CCCCn1cc(C(=O)NC2CCCCC2)c(=O)c2c(C)nn(C)c21	38	145	1260	1890	138	9.1	1530		
Cc1nn(C)c2c1c(=O)c(C(=O)NC1CCCCC1)cn2Cc1ccccc1	36	1100	4250	3820	956	4.4	4560		
CCCn1cc(C(=O)NC2CCCCC2)c(=O)c2c(C)nn(C)c21		593	758		412	1.8	832		
CCCCCn1cc(C(=O)NC2CCCCCC2)c(=O)c2c(C)nn(C)c21	65	35	252	51	11.2	23	1620		
CCCCCn1cc(C(=O)NC2CCCCC2)c(=O)c2c(C)noc21	98	38	155	14.3	8.74	17.7	187		
CCCCCn1cc(C(=O)NC23CC4CC(CC(C4)C2)C3)c(=O)c2c(C)noc21	97	26	1470	83	21	69.9	1490		
CCCCCn1cc(C(=O)NC23CC4CC(CC(C4)C2)C3)c(=O)c2c(C)csc21	-167	1.25	13.7	31	1.12	12.5	16.5		
CCCCCn1cc(C(=O)NCC2CCCCC2)c(=O)c2c(C)nn(C)c21	41	508	1120	1560	372	3	1040		
CCCCCn1cc(C(=O)Nc2ccccc2)c(=O)c2c(C)nn(C)c21	38	740	865	2160	524	1.7	1020		
CCCCCCn1cc(C(=O)NC2CCCCC2)c(=O)c2c(C)nn(C)c21	27	480	3870	1200	325	12	3220		
CCCCCn1cc(C(=O)NCc2ccccc2)c(=O)c2c(C)nn(C)c21		4520	> 10000		3650	> 2.7	> 10000	42	38
CCCCCn1cc(C(=O)NC23CC4CC(CC(C4)C2)C3)c(=O)n2ncnc12	60	21	712	87	20	35.6	850		
CCCCCn1cc(C(=O)NC23CC4CC(CC(C4)C2)C3)c(=O)c2c(C(C)(C)C)nn(C)c21	43	417	3750	1760	363	10	3430		
CCCCCn1cc(C(=O)NC2CCCCC2)c(=O)c2c(C(C)(C)C)nn(C)c21		4030	> 10000		3530	> 2.8	> 10000	19	23
